Test results published in ChEMBL document CHEMBL1828552, “Synthesis and studies of novel 2-(4-cyano-3-trifluoromethylphenyl amino)-4-(quinoline-4-yloxy)-6-(piperazinyl/piperidinyl)-s-triazines as potential antimicrobial, antimycobacterial and anticancer agents” (2011).
Values after ≈ are worked out from the molar mass of the structure shown.

Key:
Aspergillus clavatus [1] = experiment: Antifungal activity against 10^5 CFU/mL Aspergillus clavatus MTCC 1323 after 48 hrs by disc diffusion technique; type: functional
Candida albicans [2] = experiment: Antifungal activity against 10^5 CFU/mL Candida albicans MTCC 183 after 48 hrs by disc diffusion technique; type: functional
Shigella flexneri [3] = experiment: Antibacterial activity against 10^5 CFU/mL Shigella flexneri MTCC 1457 after 24 hrs by agar streak dilution method; type: functional; conditions: MTCC 1457, 24 h
Procedure, shortened: (§1)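 Agar streak dilution. Stock 100 µg/mL in DMSO; graded amounts were mixed into molten nutrient agar and poured at 4–5 mm depth. Plates carried serial dilutions over […]. About 10⁵ CFU/mL of each bacterium was applied, and plates were incubated at 37 ± 1 °C for 24 h. MIC was read from the dilution series.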

Bacillus cereus [4] = experiment: Antibacterial activity against 10^5 CFU/mL Bacillus cereus MTCC 619 after 24 hrs by disc diffusion technique; type: functional
Procedure, shortened: (§2)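 Disc diffusion on Mueller–Hinton agar poured 5 mm deep. The surface was swabbed with a 10⁵ CFU/mL […] suspension. Filter-paper discs 6.25 mm in diameter were soaked in compound in DMSO and placed on the agar. Plates were incubated 24 h at 37 ± 1 °C, and the inhibition zone was measured in mm. A DMSO disc served as blank.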

Aspergillus clavatus [5] = experiment: Antifungal activity against 10^5 CFU/mL Aspergillus clavatus MTCC 1323 after 48 hrs by agar streak dilution method; type: functional; conditions: MTCC 1323, 48 h
Procedure, shortened: (§3)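 Agar streak dilution for fungi. Stock 100 µg/mL in DMSO; graded amounts were mixed into molten Sabouraud dextrose agar and poured at 4–5 mm depth. Serial dilutions ran over […]. About 10⁵ CFU/mL inoculum was applied, with incubation at 37 ± 1 °C for 48 h. MIC was read from the dilution series.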

Staphylococcus aureus [6] = experiment: Antibacterial activity against 10^5 CFU/mL Staphylococcus aureus MTCC 96 after 24 hrs by disc diffusion technique; type: functional; procedure, shortened: as §2
Escherichia coli [7] = experiment: Antibacterial activity against 10^5 CFU/mL Escherichia coli MTCC 739 after 24 hrs by disc diffusion technique; type: functional; procedure, shortened: as §2
Bacillus cereus [8] = experiment: Antibacterial activity against 10^5 CFU/mL Bacillus cereus MTCC 619 after 24 hrs by agar streak dilution method; type: functional; conditions: MTCC 619, 24 h; procedure, shortened: as §1
Escherichia coli [9] = experiment: Antibacterial activity against 10^5 CFU/mL Escherichia coli MTCC 739 after 24 hrs by agar streak dilution method; type: functional; conditions: MTCC 739, 24 h; procedure, shortened: as §1
Aspergillus niger [10] = experiment: Antifungal activity against 10^5 CFU/mL Aspergillus niger MTCC 282 after 48 hrs by agar streak dilution method; type: functional; conditions: MTCC 282, 48 h; procedure, shortened: as §3
Proteus vulgaris [11] = experiment: Antibacterial activity against 10^5 CFU/mL Proteus vulgaris MTCC 1771 after 24 hrs by disc diffusion technique; type: functional; procedure, shortened: as §2
DU-145 = experiment: Cytotoxicity against […] human DU145 cells after 48 hrs by SRB assay; type: functional; conditions: DU-145, 48 h
Procedure, shortened: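 SRB assay in DU-145 cells grown in RPMI 1640 with 10% FBS and 2 mM L-glutamine. Cells were plated and held 24 h before addition of four 10-fold concentrations. After 48 h, cells were TCA-fixed, stained with 0.4% SRB and read at 540 nm. GI50, TGI and LC50 were derived against time-zero and control wells; each value is the mean of three experiments.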

Aspergillus niger [12] = experiment: Antifungal activity against 10^5 CFU/mL Aspergillus niger MTCC 282 after 48 hrs by disc diffusion technique; type: functional
Aspergillus fumigatus [13] = experiment: Antifungal activity against 10^5 CFU/mL Aspergillus fumigatus MTCC 343 after 48 hrs by agar streak dilution method; type: functional; conditions: MTCC 343, 48 h; procedure, shortened: as §3
Aspergillus fumigatus [14] = experiment: Antifungal activity against 10^5 CFU/mL Aspergillus fumigatus MTCC 343 after 48 hrs by disc diffusion technique; type: functional
Klebsiella pneumoniae [15] = experiment: Antibacterial activity against 10^5 CFU/mL Klebsiella pneumoniae MTCC 109 after 24 hrs by agar streak dilution method; type: functional; conditions: MTCC 109, 24 h; procedure, shortened: as §1
Salmonella typhi [16] = experiment: Antibacterial activity against 10^5 CFU/mL Salmonella typhi MTCC 733 after 24 hrs by agar streak dilution method; type: functional, Salmonella enterica subsp. enterica serovar Typhi; conditions: Salmonella enterica, MTCC 733, 24 h
Pseudomonas aeruginosa [17] = experiment: Antibacterial activity against 10^5 CFU/mL Pseudomonas aeruginosa MTCC 741 after 24 hrs by disc diffusion technique; type: functional; procedure, shortened: as §2
Candida albicans [18] = experiment: Antifungal activity against 10^5 CFU/mL Candida albicans MTCC 183 after 48 hrs by agar streak dilution method; type: functional; conditions: MTCC 183, 48 h; procedure, shortened: as §3
Proteus vulgaris [19] = experiment: Antibacterial activity against 10^5 CFU/mL Proteus vulgaris MTCC 1771 after 24 hrs by agar streak dilution method; type: functional; conditions: MTCC 1771, 24 h; procedure, shortened: as §1
Shigella flexneri [20] = experiment: Antibacterial activity against 10^5 CFU/mL Shigella flexneri MTCC 1457 after 24 hrs by disc diffusion technique; type: functional; procedure, shortened: as §2
Pseudomonas aeruginosa [21] = experiment: Antibacterial activity against 10^5 CFU/mL Pseudomonas aeruginosa MTCC 741 after 24 hrs by agar streak dilution method; type: functional; conditions: MTCC 741, 24 h; procedure, shortened: as §1
Staphylococcus aureus [22] = experiment: Antibacterial activity against 10^5 CFU/mL Staphylococcus aureus MTCC 96 after 24 hrs by agar streak dilution method; type: functional; conditions: MTCC 96, 24 h; procedure, shortened: as §1
Salmonella typhi [23] = experiment: Antibacterial activity against 10^5 CFU/mL Salmonella typhi MTCC 733 after 24 hrs by disc diffusion technique; type: functional, Salmonella enterica subsp. enterica serovar Typhi
Procedure, shortened: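 Disc diffusion. Mueller-Hinton agar autoclaved 120 °C 30 min, poured 5 mm deep. Surface swabbed with 10⁵ CFU/mL suspension […]. 6.25 mm filter-paper discs soaked in compound in DMSO; DMSO-only disc as blank. Incubated 37 ± 1 °C, 24 h for bacteria or 48 h for fungi. Ciprofloxacin and ketoconazole discs as reference drugs. Inhibition zone measured in mm.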

Klebsiella pneumoniae [24] = experiment: Antibacterial activity against 10^5 CFU/mL Klebsiella pneumoniae MTCC 109 after 24 hrs by disc diffusion technique; type: functional; procedure, shortened: as §2

Structure (SMILES) | inhibition zone (IZ) (Aspergillus clavatus [1]) [mm] | inhibition zone (IZ) (Candida albicans [2]) [mm] | MIC (Shigella flexneri [3]) [µg/mL] | inhibition zone (IZ) (Bacillus cereus [4]) [mm] | MIC (Aspergillus clavatus [5]) [µg/mL] | inhibition zone (IZ) (Staphylococcus aureus [6]) [mm] | inhibition zone (IZ) (Escherichia coli [7]) [mm] | MIC (Bacillus cereus [8]) [µg/mL] | MIC (Escherichia coli [9]) [µg/mL] | MIC (Aspergillus niger [10]) [µg/mL] | inhibition zone (IZ) (Proteus vulgaris [11]) [mm] | GI50 (DU-145) [µM] | LC50 (concentration giving 50% net cell kill relative to time zero) (DU-145) [µM] | TGI (DU-145) [µM] | inhibition zone (IZ) (Aspergillus niger [12]) [mm] | MIC (Aspergillus fumigatus [13]) [µg/mL] | inhibition zone (IZ) (Aspergillus fumigatus [14]) [mm] | MIC (Klebsiella pneumoniae [15]) [µg/mL] | MIC (Salmonella typhi [16]) [µg/mL] | inhibition zone (IZ) (Pseudomonas aeruginosa [17]) [mm] | further results
CN1CCN(c2nc(Nc3ccc(C#N)c(C(F)(F)F)c3)nc(Oc3ccnc4ccccc34)n2)CC1 | <10 | <10 | 100 (≈ 197 µM) | <10 | 100 (≈ 197 µM) | <10 | <10 | 100 (≈ 197 µM) | 100 (≈ 197 µM) | 100 (≈ 197 µM) | <10 | 51.2 | > 100 | > 100 | <10 | 100 (≈ 197 µM) | <10 | 100 (≈ 197 µM) | 100 (≈ 197 µM) | 14 | MIC (Candida albicans [18]): 100 µg/mL (≈ 197 µM); MIC (Proteus vulgaris [19]): 100 µg/mL (≈ 197 µM); inhibition zone (IZ) (Shigella flexneri [20]): 11 mm; MIC (Pseudomonas aeruginosa [21]): 100 µg/mL (≈ 197 µM); MIC (Staphylococcus aureus [22]): 100 µg/mL (≈ 197 µM); inhibition zone (IZ) (Salmonella typhi [23]): 13 mm; inhibition zone (IZ) (Klebsiella pneumoniae [24]): <10 mm
CCN1CCN(c2nc(Nc3ccc(C#N)c(C(F)(F)F)c3)nc(Oc3ccnc4ccccc34)n2)CC1 | <10 | 12 | 100 (≈ 192 µM) | 14 | 100 (≈ 192 µM) | 13 | 13 | 100 (≈ 192 µM) | 100 (≈ 192 µM) | 100 (≈ 192 µM) | <10 | 86.6 | > 100 | > 100 | <10 | 100 (≈ 192 µM) | <10 | 100 (≈ 192 µM) | 100 (≈ 192 µM) | 16 | MIC (Candida albicans [18]): 100 µg/mL (≈ 192 µM); MIC (Proteus vulgaris [19]): 100 µg/mL (≈ 192 µM); inhibition zone (IZ) (Shigella flexneri [20]): 13 mm; MIC (Pseudomonas aeruginosa [21]): 100 µg/mL (≈ 192 µM); MIC (Staphylococcus aureus [22]): 100 µg/mL (≈ 192 µM); inhibition zone (IZ) (Salmonella typhi [23]): 15 mm; inhibition zone (IZ) (Klebsiella pneumoniae [24]): <10 mm
N#Cc1ccc(Nc2nc(Oc3ccnc4ccccc34)nc(N3CCN(c4ccccc4Cl)CC3)n2)cc1C(F)(F)F | 20 | 20 | 50 (≈ 82.9 µM) | 24 | 100 (≈ 166 µM) | 25 | 22 | 12.5 (≈ 20.7 µM) | 50 (≈ 82.9 µM) | 100 (≈ 166 µM) | 23 | 92.6 | > 100 | > 100 | 21 | 100 (≈ 166 µM) | 21 | 12.5 (≈ 20.7 µM) | 50 (≈ 82.9 µM) | 23 | MIC (Candida albicans [18]): 100 µg/mL (≈ 166 µM); MIC (Proteus vulgaris [19]): 100 µg/mL (≈ 166 µM); inhibition zone (IZ) (Shigella flexneri [20]): 21 mm; MIC (Pseudomonas aeruginosa [21]): 50 µg/mL (≈ 82.9 µM); MIC (Staphylococcus aureus [22]): 12.5 µg/mL (≈ 20.7 µM); inhibition zone (IZ) (Salmonella typhi [23]): 23 mm; inhibition zone (IZ) (Klebsiella pneumoniae [24]): 26 mm
N#Cc1ccc(Nc2nc(Oc3ccnc4ccccc34)nc(N3CCN(c4cccc(Cl)c4Cl)CC3)n2)cc1C(F)(F)F | 21 | 23 | 12.5 (≈ 19.6 µM) | 28 | 50 (≈ 78.4 µM) | 28 | 23 | 6.25 (≈ 9.8 µM) | 50 (≈ 78.4 µM) | 25 (≈ 39.2 µM) | 25 | > 100 | > 100 | > 100 | 24 | 25 (≈ 39.2 µM) | 25 | 12.5 (≈ 19.6 µM) | 12.5 (≈ 19.6 µM) | 23 | MIC (Candida albicans [18]): 50 µg/mL (≈ 78.4 µM); MIC (Proteus vulgaris [19]): 12.5 µg/mL (≈ 19.6 µM); inhibition zone (IZ) (Shigella flexneri [20]): 24 mm; MIC (Pseudomonas aeruginosa [21]): 25 µg/mL (≈ 39.2 µM); MIC (Staphylococcus aureus [22]): 6.25 µg/mL (≈ 9.8 µM); inhibition zone (IZ) (Salmonella typhi [23]): 25 mm; inhibition zone (IZ) (Klebsiella pneumoniae [24]): 24 mm
N#Cc1ccc(Nc2nc(Oc3ccnc4ccccc34)nc(N3CCCCC3)n2)cc1C(F)(F)F | 14 | 12 | 100 (≈ 203 µM) | 14 | 100 (≈ 203 µM) | 11 | <10 | 100 (≈ 203 µM) | 100 (≈ 203 µM) | 100 (≈ 203 µM) | 14 | 94.9 | > 100 | > 100 | 12 | 100 (≈ 203 µM) | <10 | 100 (≈ 203 µM) | 100 (≈ 203 µM) | <10 | MIC (Candida albicans [18]): 100 µg/mL (≈ 203 µM); MIC (Proteus vulgaris [19]): 100 µg/mL (≈ 203 µM); inhibition zone (IZ) (Shigella flexneri [20]): <10 mm; MIC (Pseudomonas aeruginosa [21]): 100 µg/mL (≈ 203 µM); MIC (Staphylococcus aureus [22]): 100 µg/mL (≈ 203 µM); inhibition zone (IZ) (Salmonella typhi [23]): 12 mm; inhibition zone (IZ) (Klebsiella pneumoniae [24]): 15 mm
COc1cccc2c1C(=O)c1c(O)c3c(c(O)c1C2=O)C[C@@](O)(C(=O)CO)C[C@@H]3O[C@H]1C[C@H](N)[C@H](O)[C@H](C)O1 [DOXORUBICIN] |  |  |  |  |  |  |  |  |  |  |  | < 0.1 |  | > 100 |  |  |  |  |  |  | 
